ROMK mod = modulators of human ROMK potassium channel | 130,000 tested, 2% active | P48048 | B-score at 10 µM | Tet-inducible ROMK, thallium flux fluorescence; actives lie on both sides;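 active = signal ratio slope over the read window, or its plate-corrected B-score, at least 3 SD from the plate mean, either direction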;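 also: B-score of the F/F0 ratio slope over 7 to 12 s after thallium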
ABCG2 block = blocks JC-1 efflux by human ABCG2 transporter; 190,000 tested, 0.1% active; IgMXP3 cells, flow cytometry; Q9UNQ0; inhibition, % at 6.6 µM;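 active = inhibition above 80%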;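 also: 0% = DMSO and 100% = nicardipine control wells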
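material = IgMXP3 (ABCG2) plus far-red-tagged CCRF-Adr (ABCB1) cells | amount = 3 million cells/mL, equal mix of both lines | also added = JC-1 transporter substrate | dosing = one concentration, 6.6 µM final | schedule = 10 min at 25 °C | measured by = flow cytometric JC-1 green MFI at 530 nm | read-out basis = percent efflux inhibition, scaled nicardipine 100% to DMSO 0%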
PMI act = increases human mannose-6-phosphate isomerase activity | AID 1214 | activation factor at 20 µM | 190,000 tested, 0.005% active | purified human PMI, coupled resazurin fluorescence, 20 min; hits give high values; 1 = vehicle control, 0 substrate-free wells;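 active = activation factor of 2 or more at 20 µM, relative to plate controls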
Target sequence (P34949 whole entry, looked up): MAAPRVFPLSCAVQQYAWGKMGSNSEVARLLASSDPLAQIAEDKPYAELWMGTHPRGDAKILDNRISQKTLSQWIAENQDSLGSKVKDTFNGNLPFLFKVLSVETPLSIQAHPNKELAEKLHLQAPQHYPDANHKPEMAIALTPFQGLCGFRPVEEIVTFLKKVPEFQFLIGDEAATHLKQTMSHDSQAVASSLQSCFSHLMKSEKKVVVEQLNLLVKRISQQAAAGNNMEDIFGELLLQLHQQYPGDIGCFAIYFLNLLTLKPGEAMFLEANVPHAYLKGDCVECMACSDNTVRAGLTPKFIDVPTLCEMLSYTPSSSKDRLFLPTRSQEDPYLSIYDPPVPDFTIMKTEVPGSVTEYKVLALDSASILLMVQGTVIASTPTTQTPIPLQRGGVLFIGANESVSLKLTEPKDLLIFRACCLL
Cl transport mod = modulators of human KCC2 chloride dependent transport; 190,000 tested, 2.2% active; B-score of Tl+ flux slope (higher = more flux/activation; lower = inhibition) at 10 µM; KCC2 cells, thallium flux FluoZin-2 fluorescence;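 active = thallium flux slope and its plate-corrected score both differing from the plate sample mean at a set confidence after two filtering rounds, in either direction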;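 also: slope of fluorescence scaled to starting intensity during 10 to 20 s after thallium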
PMI act satM6P = PMI (human) activation, high substrate. activation factor at 20 µM. 190,000 tested, 0.34% active. coupled PMI enzyme assay, resazurin fluorescence, 20 min; hits give high values; 1 = untreated enzyme, 0 = substrate-free blank;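 active = activation factor of 2 or more at 20 µM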
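Material: human phosphomannose isomerase with PGI, G6PDH, diaphorase coupling enzymes; amount: PMI at 15 ng/mL final; also added: Mannose-6-phosphate 1.0 mM (near-saturating) plus 0.22 mM NADP+; incubation: enzyme reaction with compound 20 min at room temperature; signal: resorufin fluorescence (Ex 544/Em 590 nm) from resazurin via diaphorase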
ABCB1 inh = inhibitors of human ABCB1 transporter, ABCG2 counter-screen. P08183. CCRF-Adr cells, JC-1 efflux, flow cytometry. inhibition, % at 6.6 µM. 190,000 tested, 0.067% active; in the data active = inhibition above about 40%;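 also: 0% = vehicle and 100% = reference inhibitor; higher value means more JC-1 retained so stronger ABCB1 efflux block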
KCC2 sec1 = KCC2 (human) modulation, secondary assay. AID 1713. HEK293-KCC2, thallium flux, FluoZin2 fluorescence; hits give high values. normalised thallium flux (F/F0 slope) at 10 µM. shares compounds with Cl transport mod. 3,700 tested, 15% active;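 active = thallium flux slope above the same plate's solvent-only control mean plus 3 SD; inconclusive = the two replicate wells disagree; inactive = no significant difference from solvent-only control wells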
KCC2 bumet counter = bumetanide-insensitive thallium flux in KCC2 cells with ouabain, counter-screen; shares compounds with Cl transport mod; HEK293-KCC2 + bumetanide/ouabain, thallium flux FluoZin2; hits give high values; 3,700 tested, 49% active; normalized thallium flux at 10 µM; AID 1714;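 active = thallium entry rate above the same plate's blocked-transporter control wells by more than 3 SD; inconclusive = the two repeat wells disagree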;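 also: raw slope of fluorescence over initial fluorescence between 10 and 20 s after thallium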
KCC2 secondary2 = KCC2 (human) modulation, second secondary assay. shares compounds with Cl transport mod. HEK293-KCC2, thallium flux FluoZin2 fluorescence; actives lie on both sides; F/F0 rise rate, 10–20 s post-thallium. normalized thallium flux at 10 µM. 3,700 tested, 23% active;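 active = thallium flux slope more than 3 SD above or below the plate's solvent-only control mean, mostly below; inconclusive = the two repeat wells disagreed; inactive = no significant shift from solvent-only controls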;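 also: raw slope with 0.1% DMSO as baseline and bumetanide as block control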
HEK counter1 = parental HEK flux effect, counter-screen; shares compounds with Cl transport mod; HEK293 parental cells, thallium flux FluoZin2, ouabain; baseline-ratio fluorescence slope, 10–20 s after thallium; thallium flux rate (normalised fluorescence) at 10 µM; 3,700 tested, 46% active; AID 1716;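 active = thallium flux rate significantly above the same plate's solvent-only control wells, beyond their mean plus 3 SD; inconclusive = the two replicate wells gave conflicting results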
KCC2 ouabain = confirmation of human KCC2 modulators with ouabain; shares compounds with Cl transport mod; HEK293-KCC2, thallium flux FluoZin2 fluorescence; bidirectional: low = inhibitor, high = activator; raw Tl+ flux slope (below DMSO = inhibition, above = activation) at 10 µM; 3,700 tested, 48% active;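 active = thallium flux slope beyond 3 SD from same-plate DMSO control mean in most replicates, usually higher, sometimes lower; inconclusive = repeat tests gave conflicting results; inactive = no significant difference from controls in most replicates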;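 also: slope of initial-normalized fluorescence between seconds 10 and 20 after thallium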
HEK counter2 = acts in parental HEK cells, second KCC2 counter-screen; AID 1718; shares compounds with Cl transport mod; thallium flux slope at 10 µM; 3,700 tested, 33% active; HEK293 parental, thallium flux FluoZin-2 fluorescence slope;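 active = thallium flux slope above the same plate's solvent-control mean plus 3 SD in both duplicate wells; inconclusive = duplicate wells that disagreed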;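 also: run without ouabain in cells lacking the KCC2 cotransporter; slope of fluorescence scaled to its starting value between 10 and 20 s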
Active calls of the source: *; ? = inconclusive; . = no result shown. Rows were chosen to be rich in hits. Some 3.3% of all compounds tested hit in one or more screens of this group.

SMILES	ROMK mod	ABCG2 block	PMI act	Cl transport mod	PMI act satM6P	ABCB1 inh	KCC2 sec1	KCC2 bumet counter	KCC2 secondary2	HEK counter1	KCC2 ouabain	HEK counter2
CCOC(=O)CNC(=O)C(CO)NC(=O)OCc1ccccc1 (centres undefined)	.	2	1	-0.0093	1	0	.	.	.	.	.	.
CCOc1[nH]n(-c2ccccc2)c(=O)c1C=Nc1ccc(F)cc1F	-0.58	0	1.4	4.1*	1.2	0	0.0056	0.01*	0.032	0.01*	?	?
CN(CCc1ccccn1)C(=O)c1nn2c(C(F)(F)F)cc(-c3ccco3)nc2c1Cl	0.35	13	1.1	-5.2*	1.1	1	0.0074	0.0051	0.031	0.0074	0.014*	0.0098
NC(=S)N=Nc1c(O)n(CCCl)c2ccccc12	0.81	2	0.9	13*	0.8	0	0.024*	0.031*	?	0.018*	0.027*	0.019*
C=CCNC(=O)CC(C)C(CCCCC)C(=O)O (centres undefined)	.	2	0.9	-0.11	0.9	1	.	.	.	.	.	.
Cc1nc2cc(-c3cccc(F)c3)nn2c(C)c1CCC(=O)N1CCN(c2ccccn2)CC1	.	.	.	-0.28	.	.	.	.	.	.	.	.
Cc1cccc(OCc2nnc(SCC(=O)c3cccs3)n2C)c1C	.	3	0.9	-4.5*	0.9	1	0.0068	0.0042	0.024*	0.0075	0.016*	0.0096
O=c1c2cc(N3CCOCC3)ccc2[nH]c(=S)n1Cc1ccccn1	.	1	0.8	1.2	0.9	0	.	.	.	.	.	.
CCN(CC)c1ccc(/C=N/NC(=O)OC)c(O)c1	-0.0093	3	0.8	1.2	0.7	0	.	.	.	.	.	.
COC(=O)C1=C(C(=O)OC)C(c2ccc(OC)c(OC)c2)c2sc(=O)[nH]c2S1 (centres undefined)	-1.2	5	0.7	-0.15	0.7	0	.	.	.	.	.	.
COCc1nnc(NC(=O)CSc2ccccc2)s1	-0.56	13	0.8	-4.8*	0.8	0	0.008	0.0057	0.036	0.0044	0.021	0.011
O=C(NC(=S)Nc1cccc2ncccc12)c1ccco1	1.1	16	1	13*	0.9	0	?	0.032*	?	0.021*	0.028*	0.023*
Cc1ccc(NC(=O)CN(C)C(=O)CCCN2C(=O)c3ccccc3C2=O)cc1	0.0036	8	1	-3.1*	1	2	0.011	0.0072	0.037	0.0046	0.021	0.012
CCSc1nnc(NC(=O)c2cc(C)nc3ccccc23)s1	.	7	1	-0.024	0.9	1	.	.	.	.	.	.
CC(C(=O)Nc1ccc2c(c1)OCCO2)N1CCN(C(=O)c2ccco2)CC1 (centres undefined)	1.4	1	1.1	0.37	1.1	0	.	.	.	.	.	.
Cc1ccc(-c2csc3ncn(Cc4ccc(C(=O)O)cc4)c(=O)c23)cc1C	.	0	0.8	-0.97	0.7	0	.	.	.	.	.	.
COc1ccc(NC(=S)NNC(=O)Cn2nc(C(F)F)cc2C(F)F)cc1	.	-8	1.1	1.2	1.1	-1	.	.	.	.	.	.

Screening data from PubChem.
